Assays:
Format in all cases: functional
Settings in all cases: read-out: Activity
LOX IMVI = assay: Growth inhibition of human LOX IMVI cells assessed as cell growth at 10 uM incubated for 48 hrs by sulforhodamine B assay relative to control
Summary of the method: (§1)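 Submitted to the NCI Developmental Therapeutics Program for the NCI60 human tumour cell line panel. First screen at a single 10 µM concentration. Read-out is growth relative to untreated control cells set at 100%.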

SR = assay: Growth inhibition of human SR cells assessed as cell growth at 10 uM incubated for 48 hrs by sulforhodamine B assay relative to control
Summary of the method: (§2)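 Run by the NCI Developmental Therapeutics Program as part of its 60-line human tumour panel. Each compound tested at a single 10 µM dose. Growth expressed as % relative to untreated control cells (100%).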

HOP-62 = assay: Growth inhibition of human HOP-62 cells assessed as cell growth at 10 uM incubated for 48 hrs by sulforhodamine B assay relative to control; summary of the method: as §1
NCI-H23 = assay: Growth inhibition of human NCI-H23 cells assessed as cell growth at 10 uM incubated for 48 hrs by sulforhodamine B assay relative to control; summary of the method: as §1
SF-268 = assay: Growth inhibition of human SF-268 cells assessed as cell growth at 10 uM incubated for 48 hrs by sulforhodamine B assay relative to control; summary of the method: as §2
CAKI-1 = assay: Growth inhibition of human CAKI-1 cells assessed as cell growth at 10 uM incubated for 48 hrs by sulforhodamine B assay relative to control
Summary of the method: (§3)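 NCI Developmental Therapeutics Program NCI60 panel. Compounds that were active in the 10 µM one-dose screen went on to dose–response testing. Growth at each concentration is expressed relative to untreated control (100%). GI50 (concentration giving 50% of maximal inhibition of proliferation) and TGI (concentration giving total growth inhibition) were derived from the curves.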

CCRF-CEM = assay: Growth inhibition of human CCRF-CEM cells assessed as cell growth at 10 uM incubated for 48 hrs by sulforhodamine B assay relative to control; summary of the method: as §3
SW-620 = assay: Growth inhibition of human SW-620 cells assessed as cell growth at 10 uM incubated for 48 hrs by sulforhodamine B assay relative to control; summary of the method: as §2
UACC-257 = assay: Growth inhibition of human UACC-257 cells assessed as cell growth at 10 uM incubated for 48 hrs by sulforhodamine B assay relative to control; summary of the method: as §2
NCI-H322M = assay: Growth inhibition of human NCI-H322M cells assessed as cell growth at 10 uM incubated for 48 hrs by sulforhodamine B assay relative to control; summary of the method: as §1
OVCAR-5 = assay: Growth inhibition of human OVCAR-5 cells assessed as cell growth at 10 uM incubated for 48 hrs by sulforhodamine B assay relative to control; summary of the method: as §2
K562 = assay: Growth inhibition of human K562 cells assessed as cell growth at 10 uM incubated for 48 hrs by sulforhodamine B assay relative to control; summary of the method: as §1
IGROV-1 = assay: Growth inhibition of human IGROV-1 cells assessed as cell growth at 10 uM incubated for 48 hrs by sulforhodamine B assay relative to control; summary of the method: as §1
UACC-62 = assay: Growth inhibition of human UACC-62 cells assessed as cell growth at 10 uM incubated for 48 hrs by sulforhodamine B assay relative to control; summary of the method: as §2
MDA-MB-231 = assay: Growth inhibition of human MDA-MB-231 cells assessed as cell growth at 10 uM incubated for 48 hrs by sulforhodamine B assay relative to control; summary of the method: as §1
NCI-H226 = assay: Growth inhibition of human NCI-H226 cells assessed as cell growth at 10 uM incubated for 48 hrs by sulforhodamine B assay relative to control; summary of the method: as §1
SK-MEL-28 = assay: Growth inhibition of human SK-MEL-28 cells assessed as cell growth at 10 uM incubated for 48 hrs by sulforhodamine B assay relative to control; summary of the method: as §2
SNB-75 = assay: Growth inhibition of human SNB-75 cells assessed as cell growth at 10 uM incubated for 48 hrs by sulforhodamine B assay relative to control; summary of the method: as §2
RPMI-8226 = assay: Growth inhibition of human RPMI-8226 cells assessed as cell growth at 10 uM incubated for 48 hrs by sulforhodamine B assay relative to control; summary of the method: as §2
Hs-578T = assay: Growth inhibition of human Hs-578T cells assessed as cell growth at 10 uM incubated for 48 hrs by sulforhodamine B assay relative to control; summary of the method: as §1
SK-MEL-2 = assay: Growth inhibition of human SK-MEL-2 cells assessed as cell growth at 10 uM incubated for 48 hrs by sulforhodamine B assay relative to control; summary of the method: as §2
TK-10 = assay: Growth inhibition of human TK-10 cells assessed as cell growth at 10 uM incubated for 48 hrs by sulforhodamine B assay relative to control; summary of the method: as §2
NCI-H522 = assay: Growth inhibition of human NCI-H522 cells assessed as cell growth at 10 uM incubated for 48 hrs by sulforhodamine B assay relative to control; summary of the method: as §1

Structure (SMILES)	growth at 10 µM (LOX IMVI)	growth at 10 µM (SR)	growth at 10 µM (HOP-62)	growth at 10 µM (NCI-H23)	growth at 10 µM (SF-268)	growth at 10 µM (CAKI-1)	growth at 10 µM (CCRF-CEM)	growth at 10 µM (SW-620)	growth at 10 µM (UACC-257)	growth at 10 µM (NCI-H322M)	growth at 10 µM (OVCAR-5)	growth at 10 µM (K562)	growth at 10 µM (IGROV-1)	growth at 10 µM (UACC-62)	growth at 10 µM (MDA-MB-231)	growth at 10 µM (NCI-H226)	growth at 10 µM (SK-MEL-28)	growth at 10 µM (SNB-75)	growth at 10 µM (RPMI-8226)	growth at 10 µM (Hs-578T)	other results
Cc1cc(C)cc(S(=O)(=O)n2ccc(-c3ccc4c(c3)CCC(C)(C)O4)n2)c1	95%	76.5%	116%	73.6%	88.3%	72.5%	96.3%	88.3%	89.6%	92%	116%	85.8%	105%	73.9%	93.5%	66.8%	102%	87.2%	73.2%	92.7%	–
CC1(C)CCc2cc(-c3ccn(S(=O)(=O)c4ccccc4)n3)ccc2O1	85.2%	56.7%	108%	75.5%	85.4%	62.9%	65.6%	71%	82.7%	91.7%	89.7%	10%	96.4%	73.3%	104%	69.7%	97.2%	78.9%	59.5%	90.1%	–
COc1ccc(-c2ccn(S(=O)(=O)c3ccc(OC)cc3)n2)cc1	88.8%	57.8%	101%	79.8%	95.6%	66.2%	71.3%	82.1%	86.2%	98.3%	90.2%	57%	91.6%	71.3%	96.2%	70.9%	99.2%	88.9%	58.7%	93.6%	–
COc1ccc(S(=O)(=O)n2ccc(-c3ccc4c(c3)CCC(C)(C)O4)n2)cc1OC	76.7%	60.2%	112%	56%	85.3%	58.3%	82.2%	79.9%	57.1%	89.5%	105%	53%	84.3%	63.9%	82.5%	59%	91%	84.6%	59%	91.5%	growth at 10 µM (SK-MEL-2): 56.1%; growth at 10 µM (TK-10): 72.1%; growth at 10 µM (NCI-H522): 65.8%
CC1(C)CCc2cc(-c3ccn(S(=O)(=O)c4ccc(Cl)cc4Cl)n3)ccc2O1	104%	77.9%	105%	98.1%	99.5%	83.8%	62.4%	91.9%	97.1%	90.5%	97.5%	75.7%	94.5%	72.6%	93.3%	87%	102%	97.4%	79%	98.8%	growth at 10 µM (SK-MEL-2): 79.7%; growth at 10 µM (TK-10): 68.7%; growth at 10 µM (NCI-H522): 60.4%
